ChEMBL document CHEMBL2311304, “Design, synthesis and in vitro and in vivo antitumor activities of novel bivalent β-carbolines” (Eur J Med Chem, 2013)

Tests used:
Type in all cases: functional, cell-based
KB = experiment: Cytotoxicity against human epidermoid carcinoma of the nasopharynx KB cells assessed as reduction in optical density by MTT assay
Method in brief: (§1)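 Cells were cultured in RPMI-1640 with 10% (v/v) fetal calf serum, 100 µg ml-1 penicillin and 100 µg ml-1 streptomycin at 37 °C in humidified 5% CO2. Compounds were dissolved in DMSO, with final DMSO at 2% (v/v) or lower. MTT staining was used, with three replicate wells per point. IC50 is the concentration giving a 50% drop in optical density versus untreated cells.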

A-375 = experiment: Cytotoxicity against human malignant melanoma A375 cells assessed as reduction in optical density by MTT assay; method in brief: as §1
769-P = experiment: Cytotoxicity against human renal carcinoma 769-P cells assessed as reduction in optical density by MTT assay; method in brief: as §1
SK-OV-3 = experiment: Cytotoxicity against human ovary adenocarcinoma SKOV3 cells assessed as reduction in optical density by MTT assay; conditions: SK-OV-3, Female gonad; method in brief: as §1
BGC-823 = experiment: Cytotoxicity against human gastric carcinoma BGC823 cells assessed as reduction in optical density by MTT assay; method in brief: as §1

## c1ccc2c(c1)c1ccnc(-c3ccsc3)c1n2CCCCCCn1c2ccccc2c2ccnc(-c3ccsc3)c21
KB
  IC50: > 200 µM
A-375
  IC50: > 200 µM
769-P
  IC50: > 200 µM
SK-OV-3
  IC50: > 200 µM
BGC-823
  IC50: > 200 µM

## Cc1nccc2c3cc(Br)ccc3n(CCCCCCn3c4ccc(Br)cc4c4ccnc(C)c43)c12
KB
  IC50: > 200 µM
A-375
  IC50: > 200 µM
769-P
  IC50: > 200 µM
SK-OV-3
  IC50: 63.4 µM
BGC-823
  IC50: > 200 µM

## CCCCOc1ccc2c3ccnc(C)c3n(CCCCCCn3c4cc(OCCCC)ccc4c4ccnc(C)c43)c2c1
KB
  IC50: > 200 µM
A-375
  IC50: > 200 µM
769-P
  IC50: 56 µM
SK-OV-3
  IC50: > 200 µM
BGC-823
  IC50: > 200 µM

## c1ccc2c(c1)c1ccncc1n2CCCCCCCn1c2ccccc2c2ccncc21
KB
  IC50: > 200 µM
A-375
  IC50: > 200 µM
769-P
  IC50: 53 µM
SK-OV-3
  IC50: > 200 µM
BGC-823
  IC50: > 200 µM

## COc1ccc2c3ccnc(C)c3n(CCCCCn3c4cc(OC)ccc4c4ccnc(C)c43)c2c1
KB
  IC50: 5 µM
A-375
  IC50: < 1.4 µM
769-P
  IC50: 81 µM
SK-OV-3
  IC50: 1.7 µM
BGC-823
  IC50: 58.6 µM

## CCOC(=O)c1cc2c3ccccc3n(CCCCCCn3c4ccccc4c4cc(C(=O)OCC)nc(C)c43)c2c(C)n1
KB
  IC50: > 200 µM
A-375
  IC50: > 200 µM
769-P
  IC50: > 200 µM
SK-OV-3
  IC50: > 200 µM
BGC-823
  IC50: > 200 µM

## Cc1nccc2c3ccccc3n(CCCCCCCCCCn3c4ccccc4c4ccnc(C)c43)c12
KB
  IC50: > 200 µM
A-375
  IC50: > 200 µM
769-P
  IC50: 16.2 µM
SK-OV-3
  IC50: 8.5 µM
BGC-823
  IC50: > 200 µM

## CC(C)c1nccc2c3ccccc3n(CCCCCCCCCCn3c4ccccc4c4ccnc(C(C)C)c43)c12
KB
  IC50: > 200 µM
A-375
  IC50: 19.6 µM
769-P
  IC50: 4.6 µM
SK-OV-3
  IC50: > 200 µM
BGC-823
  IC50: > 200 µM
